# Where a name gives a salt, the structure may show the parent alone.
# What was measured:
# [1] = test system: nAChRs; settings: cited from earlier work
# [2] = biological target: VMAT2 (Rattus norvegicus, UniProt Q01827); experiment: Vesicular [3H]DA uptake, rat striatal synaptic vesicles; type: biochemical
# [3] = biological target: α4β2 nAChRs (Rattus norvegicus, UniProt P09483+P12390); experiment: [3H]NIC binding to rat brain membranes; settings: 0.1 nM - 0.1 mM
# [4] = test system: METH-sensitized locomotor activity; experiment: METH-induced hyperactivity in METH-sensitized rats, GZ-11610 oral; type: in vivo, rat; settings: 5.6-300 mg/kg
# [5] = biological target: α7 nAChRs (Rattus norvegicus, UniProt Q05941); experiment: [3H]MLA binding to rat brain membranes; settings: 0.1 nM - 0.1 mM
# Method in brief: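 Membranes from rat whole brain minus cortex and cerebellum, washed by repeated 31,000 g spins, with a 10 min 37°C incubation. Binding used 100–140 μg protein, test compound at 7–9 concentrations (0.1 nM–0.1 mM), and [3H]MLA added at 3 nM, in HEPES saline buffer pH 7.5, for 60 min at room temperature. Nonspecific binding was defined with 10 μM nicotine. Read-out by PEI-GF/B filtration and scintillation; n=3.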
# [6] = biological target: hERG channels (Homo sapiens, UniProt Q12809); experiment: [3H]Dofetilide binding to hERG channels on HEK-293 cell membranes
# [7] = biological target: SERT (Rattus norvegicus, UniProt P31652); experiment: Synaptosomal [3H]5-HT uptake, rat striatal synaptosomes; type: biochemical
# [8] = biological target: DAT (Rattus norvegicus, UniProt P23977); experiment: Synaptosomal [3H]DA uptake, rat striatal synaptosomes; type: biochemical
# [9] = test system: METH-sensitized locomotor activity; experiment: METH-induced hyperactivity in METH-sensitized rats, GZ-11610 s.c.; type: in vivo, rat; settings: 1-30 mg/kg, 15 min before METH 1 mg/kg s.c., vs vehicle
# [10] = test system: locomotor activity; experiment: Locomotor sensitization to repeated METH administration; type: in vivo, rat
# Method in brief: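 Rats randomly assigned to METH or saline groups. Day 0: 60 min chamber habituation without injection. Distance traveled on Days 1 and 10 compared with saline controls and with Day 1.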
# [11] = cited from earlier work
# [12] = test system: cells co-expressing VMAT2 and DAT; settings: dissociated cells co-expressing VMAT2 and DAT; cited from earlier work
# Chain of VMAT2 (Q01827 whole entry): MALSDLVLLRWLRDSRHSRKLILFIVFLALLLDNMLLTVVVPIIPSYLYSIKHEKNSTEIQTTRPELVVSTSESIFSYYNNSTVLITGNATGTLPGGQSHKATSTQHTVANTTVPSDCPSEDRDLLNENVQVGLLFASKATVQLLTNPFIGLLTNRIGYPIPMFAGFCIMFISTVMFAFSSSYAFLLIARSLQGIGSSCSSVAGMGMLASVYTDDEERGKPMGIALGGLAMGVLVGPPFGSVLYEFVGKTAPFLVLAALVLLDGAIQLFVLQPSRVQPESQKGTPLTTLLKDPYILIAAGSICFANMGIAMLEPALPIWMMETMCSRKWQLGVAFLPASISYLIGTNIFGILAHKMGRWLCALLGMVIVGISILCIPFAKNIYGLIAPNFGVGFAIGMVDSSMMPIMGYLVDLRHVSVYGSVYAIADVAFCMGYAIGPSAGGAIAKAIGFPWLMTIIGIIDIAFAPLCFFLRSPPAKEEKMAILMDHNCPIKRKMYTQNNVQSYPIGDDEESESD
# Chain of hERG channels (Q12809 whole entry): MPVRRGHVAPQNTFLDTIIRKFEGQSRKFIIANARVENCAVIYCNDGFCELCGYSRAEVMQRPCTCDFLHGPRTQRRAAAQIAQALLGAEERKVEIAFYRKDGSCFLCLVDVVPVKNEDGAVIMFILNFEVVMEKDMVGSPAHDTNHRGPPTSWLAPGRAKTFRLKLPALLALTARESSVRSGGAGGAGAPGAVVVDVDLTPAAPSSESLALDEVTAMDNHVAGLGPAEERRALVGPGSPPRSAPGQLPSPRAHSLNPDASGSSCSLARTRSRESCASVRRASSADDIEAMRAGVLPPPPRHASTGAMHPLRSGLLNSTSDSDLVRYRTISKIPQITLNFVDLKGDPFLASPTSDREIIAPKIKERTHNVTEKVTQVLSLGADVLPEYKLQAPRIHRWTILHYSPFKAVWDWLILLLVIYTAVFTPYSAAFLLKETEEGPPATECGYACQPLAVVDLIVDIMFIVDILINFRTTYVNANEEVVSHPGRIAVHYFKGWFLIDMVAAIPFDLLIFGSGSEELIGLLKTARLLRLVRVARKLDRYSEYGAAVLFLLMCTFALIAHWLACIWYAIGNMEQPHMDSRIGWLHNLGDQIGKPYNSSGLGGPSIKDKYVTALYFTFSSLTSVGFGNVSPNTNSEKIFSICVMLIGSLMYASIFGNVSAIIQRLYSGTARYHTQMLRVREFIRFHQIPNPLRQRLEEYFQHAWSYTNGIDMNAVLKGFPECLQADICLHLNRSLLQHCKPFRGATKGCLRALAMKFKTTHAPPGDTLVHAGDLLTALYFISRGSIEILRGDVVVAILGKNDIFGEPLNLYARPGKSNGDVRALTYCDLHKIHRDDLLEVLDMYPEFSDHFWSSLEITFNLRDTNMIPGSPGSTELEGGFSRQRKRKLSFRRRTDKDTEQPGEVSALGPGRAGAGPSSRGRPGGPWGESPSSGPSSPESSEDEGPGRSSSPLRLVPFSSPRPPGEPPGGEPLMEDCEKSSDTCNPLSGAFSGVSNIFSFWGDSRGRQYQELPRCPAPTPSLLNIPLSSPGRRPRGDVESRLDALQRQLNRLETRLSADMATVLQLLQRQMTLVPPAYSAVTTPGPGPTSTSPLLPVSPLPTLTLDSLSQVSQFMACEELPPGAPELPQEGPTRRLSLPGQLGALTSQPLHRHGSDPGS
# Chain of DAT (P23977 whole entry): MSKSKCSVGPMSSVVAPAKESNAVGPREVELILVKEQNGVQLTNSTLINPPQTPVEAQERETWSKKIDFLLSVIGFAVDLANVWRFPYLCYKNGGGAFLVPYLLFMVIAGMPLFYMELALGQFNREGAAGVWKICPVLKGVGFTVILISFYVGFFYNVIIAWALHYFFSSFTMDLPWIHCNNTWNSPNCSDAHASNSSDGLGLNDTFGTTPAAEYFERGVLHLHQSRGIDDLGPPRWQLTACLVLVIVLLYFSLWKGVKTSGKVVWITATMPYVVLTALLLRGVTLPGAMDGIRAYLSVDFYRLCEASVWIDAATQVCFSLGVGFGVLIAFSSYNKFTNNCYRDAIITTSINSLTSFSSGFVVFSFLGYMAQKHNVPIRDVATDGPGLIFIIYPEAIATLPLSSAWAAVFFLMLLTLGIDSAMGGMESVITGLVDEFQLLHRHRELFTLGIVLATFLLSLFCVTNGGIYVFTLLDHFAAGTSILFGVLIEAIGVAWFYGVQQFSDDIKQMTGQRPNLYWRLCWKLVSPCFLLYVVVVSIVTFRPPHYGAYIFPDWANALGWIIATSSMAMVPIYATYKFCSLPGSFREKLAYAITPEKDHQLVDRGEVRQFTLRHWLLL
# Chain of SERT (P31652 whole entry): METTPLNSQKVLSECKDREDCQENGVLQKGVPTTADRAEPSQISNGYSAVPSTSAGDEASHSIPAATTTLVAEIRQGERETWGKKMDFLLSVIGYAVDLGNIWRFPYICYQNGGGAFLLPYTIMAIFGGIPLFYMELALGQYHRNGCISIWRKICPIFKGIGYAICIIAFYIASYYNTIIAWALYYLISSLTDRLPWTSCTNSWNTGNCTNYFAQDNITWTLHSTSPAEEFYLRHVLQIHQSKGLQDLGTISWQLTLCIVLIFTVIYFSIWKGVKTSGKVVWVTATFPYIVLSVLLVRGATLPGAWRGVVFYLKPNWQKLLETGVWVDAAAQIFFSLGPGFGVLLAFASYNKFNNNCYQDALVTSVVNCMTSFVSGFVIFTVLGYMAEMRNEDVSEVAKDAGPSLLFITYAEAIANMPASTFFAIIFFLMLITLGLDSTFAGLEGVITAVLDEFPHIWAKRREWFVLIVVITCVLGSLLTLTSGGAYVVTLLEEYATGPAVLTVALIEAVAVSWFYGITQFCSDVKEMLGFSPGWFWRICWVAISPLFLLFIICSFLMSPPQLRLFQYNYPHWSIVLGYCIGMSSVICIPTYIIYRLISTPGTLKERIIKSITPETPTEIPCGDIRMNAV
# Chain of α4β2 nAChRs (P09483 31-630): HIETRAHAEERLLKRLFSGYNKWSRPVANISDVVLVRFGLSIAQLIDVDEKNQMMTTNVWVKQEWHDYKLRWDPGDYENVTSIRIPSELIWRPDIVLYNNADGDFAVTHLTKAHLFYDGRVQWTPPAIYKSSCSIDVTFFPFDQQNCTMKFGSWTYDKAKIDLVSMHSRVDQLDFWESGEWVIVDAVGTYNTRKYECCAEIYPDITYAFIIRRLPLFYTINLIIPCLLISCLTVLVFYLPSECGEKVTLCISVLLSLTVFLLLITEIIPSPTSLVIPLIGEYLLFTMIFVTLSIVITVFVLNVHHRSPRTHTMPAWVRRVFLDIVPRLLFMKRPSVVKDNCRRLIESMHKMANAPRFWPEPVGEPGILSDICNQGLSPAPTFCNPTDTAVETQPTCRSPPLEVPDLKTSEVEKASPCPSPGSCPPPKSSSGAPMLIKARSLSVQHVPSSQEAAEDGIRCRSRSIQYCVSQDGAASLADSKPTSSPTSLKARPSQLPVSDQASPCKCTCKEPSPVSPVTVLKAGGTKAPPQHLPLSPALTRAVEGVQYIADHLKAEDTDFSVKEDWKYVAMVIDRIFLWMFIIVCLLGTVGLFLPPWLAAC
# Chain of α4β2 nAChRs (P12390 25-500): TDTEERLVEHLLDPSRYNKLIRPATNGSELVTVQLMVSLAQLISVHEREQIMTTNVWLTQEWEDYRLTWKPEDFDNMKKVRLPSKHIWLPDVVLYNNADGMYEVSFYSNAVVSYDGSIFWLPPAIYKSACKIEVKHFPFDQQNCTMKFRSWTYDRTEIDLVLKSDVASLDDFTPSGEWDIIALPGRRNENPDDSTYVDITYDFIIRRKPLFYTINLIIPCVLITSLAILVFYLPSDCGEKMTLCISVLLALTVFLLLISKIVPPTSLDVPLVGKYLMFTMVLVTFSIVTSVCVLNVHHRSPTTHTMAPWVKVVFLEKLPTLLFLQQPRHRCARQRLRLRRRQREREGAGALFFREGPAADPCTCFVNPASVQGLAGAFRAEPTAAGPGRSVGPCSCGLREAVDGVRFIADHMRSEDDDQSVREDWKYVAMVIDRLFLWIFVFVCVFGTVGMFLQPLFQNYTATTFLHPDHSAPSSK
# Chain of α7 nAChRs (Q05941 23-502): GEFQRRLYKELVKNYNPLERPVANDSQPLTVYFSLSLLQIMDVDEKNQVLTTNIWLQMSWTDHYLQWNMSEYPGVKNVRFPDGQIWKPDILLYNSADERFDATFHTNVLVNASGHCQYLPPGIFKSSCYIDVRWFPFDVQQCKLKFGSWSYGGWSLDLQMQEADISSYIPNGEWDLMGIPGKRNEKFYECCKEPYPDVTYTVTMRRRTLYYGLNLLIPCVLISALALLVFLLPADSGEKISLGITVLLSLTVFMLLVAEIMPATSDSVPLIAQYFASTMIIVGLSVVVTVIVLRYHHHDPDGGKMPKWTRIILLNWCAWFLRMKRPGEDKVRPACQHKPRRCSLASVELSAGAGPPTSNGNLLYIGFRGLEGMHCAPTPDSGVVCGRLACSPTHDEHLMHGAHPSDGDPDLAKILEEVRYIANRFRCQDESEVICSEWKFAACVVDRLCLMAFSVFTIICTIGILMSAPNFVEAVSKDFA
compound,measurement,setting,value
"COc1ccc(CCC2CCCC(CCc3ccc(OC)cc3)N2C[C@@H](O)CO)cc1.Cl (stereo in doubt) [GZ-793A, R-N-(1,2-dihydroxypropyl)-2,6-cis-di-(4-methoxyphenethyl)piperidine hydrochloride]",selectivity for VMAT2 over nAChRs,[1],> 1000 fold
"COc1ccc(CCCN[C@H](C)Cc2ccccc2)cc1 [GZ-11610, R-3-(4-methoxyphenyl)-N-(1-phenylpropan-2-yl)propan-1-amine]",maximal inhibition (Imax) of [3H]DA uptake at VMAT2,[2]; 0.1 nM - 0.1 mM,> 95%
same,Ki,"[2]; read-out: Ki, inhibition of [3H]DA uptake at VMAT2, rat striatal synaptic vesicles",0.0087 µM
same,"Imax, inhibition of [3H]NIC binding",[3],< 20%
same,effect on distance traveled after METH in the METH-sensitized group,"[4]; 15 min before METH 1 mg/kg s.c., vs vehicle",reduced the distance traveled
same,effect on locomotor activity in the saline group,[4]; one-way ANOVA,no significant GZ-11610 effects on locomotor activity
same,"Imax, inhibition of [3H]MLA binding",[5],< 20%
same,Ki,[6],9.5 µM
same,Imax of [3H]dofetilide binding to hERG channels,"[6]; HEK-293 cell membranes, 0.1 nM - 0.1 mM",> 80%
same,Imax of [3H]5-HT uptake at SERT,[7],> 95%
same,Ki,[7],5.55 µM
same,Ki,[8],2.51 µM
same,Imax of [3H]DA uptake at DAT,[8]; 0.1 nM - 0.1 mM,> 95%
same,effect on distance traveled after METH in the METH-sensitized group,[9],dose-dependently reduced the distance traveled
"CN[C@@H](C)Cc1ccccc1 [METH, (+)-Methamphetamine hydrochloride]","distance traveled compared to saline, Day 10",[10]; METH 1 mg/kg s.c. once daily for 10 days,increased distance traveled (p < 0.05)
same,"distance traveled compared to saline, Day 1",[10]; acute METH 1 mg/kg s.c.,increased (p < 0.05) distance traveled
same,LogP,[11],2.10
COc1cc2c(cc1OC)[C@H]1C[C@@H](O)[C@H](CC(C)C)CN1CC2 [dihydrotetrabenazene],reduction of METH-evoked DA efflux,[12],60%
CN1[C@@H](CC(=O)c2ccccc2)CCC[C@H]1C[C@H](O)c1ccccc1 [lobeline],reduction of METH-evoked DA efflux,[12],60%

# Reference: paper PMC7047575 (The AAPS journal, 2018)
